Results: ChEMBL document CHEMBL4665870, “RNA drug discovery: Conformational restriction enhances specific modulation of the T-box riboswitch function” (Bioorg Med Chem, 2020)
Calls of active or inactive are those of the source. The rule behind the calls is not given here.

Columns and labels:
[1] = Inhibition of tRNA-induced Escherichia coli RNA polymerase mediated T-box riboswitch transcription readthrough assessed as overall transcription in presence of RTprb and dsDNA at 100 uM by fluorescence-monitored in vitro transcription assay
Outline: (§1)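 In vitro transcription with 10 nM DNA template and 0.05 U/μL E. coli RNA polymerase sigma-saturated holoenzyme. Readout by 100 nM molecular beacon, with or without 30 nM tRNA and 100 μM ligand, at 28 °C. Readthrough = fluorescence at 6 h minus 0 min. Triplicates, unpaired t-test.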

[2] = Inhibition of tRNA-induced Escherichia coli RNA polymerase mediated T-box riboswitch transcription readthrough assessed as riboswitch function in presence of RTprb and dsDNA at 100 uM by fluorescence-monitored in vitro transcription assay; outline: as §1
[3] = tested on: T-box riboswitch antiterminator RNA (Bacillus subtilis); assay: Binding affinity to 5'TAMRA antiterminator C11U RNA (unknown origin) assessed as structural changes by fluorescence-monitored ligand binding assay relative to bulge deletion AM
[4] = Effect on HEX-antiterminator RNA-DABCYL (unknown origin) thermal stability at 100 uM by measuring fluorescence by AriaMx Real-Time PCR system
Outline: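 100 nM fluorophore–quencher 5′-HEX-AM-3′-DABCYL with 100 μM ligand in 10 mM sodium phosphate, 0.01 mM EDTA, pH 6.5, 5% DMSO. Fluorescence read (ex 535 nm / em 555 nm) while heating 40–90 °C. Tm taken from the first derivative of the raw data.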

[5] = Induction of tRNA-5'TAMRA-antiterminator RNA (unknown origin) complex disruption using fluorescently-labeled AM at 100 uM by fluorescence anisotropy monitored complex disruption assay
Outline: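 Fluorescence anisotropy of 100 nM 5′-TAMRA-AM with 2.5 μM tRNA and 100 μM ligand (n = 3). Controls were AM alone (r−) and AM plus tRNA (r+), run in replicate. Significance assessed by unpaired t-test.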

[6] = Binding affinity to 5'TAMRA-antiterminator RNA (unknown origin) assessed as structural changes by fluorescence-monitored ligand binding assay relative to bulge deletion AM

| Compound | inhibition [1] | inhibition [2] | Activity [3] | Activity [4] | Activity [5] | Activity [6] |
| --- | --- | --- | --- | --- | --- | --- |
| CC(=O)c1ccc(NC(=O)OC[C@@H]2OC(=O)N[C@H]2CN2CCN(c3ccccc3)CC2)cc1 | inactive | Active | – | – | – | – |
| O=C(Cc1ccccc1)OC[C@H]1OC(=O)N2CCc3c(-c4ccccc4)nnn3C[C@H]12 | inactive | Active | inactive | inactive | inactive | Active |
| O=C(Cc1ccccc1)OC[C@@H]1OC(=O)N2CCc3c(-c4ccccc4)nnn3C[C@@H]12 | inactive | Active | Active | inactive | inactive | Active |
| CC(=O)c1ccc(NC(=O)OC[C@@H]2OC(=O)N3CCc4c(-c5ccccc5)nnn4C[C@@H]23)cc1 | inactive | Active | Active | inactive | -20% | Active |
| O=C(Cc1ccccc1)OC[C@H]1OC(=O)N[C@@H]1CN1CCN(c2ccccc2)CC1 | inactive | Active | – | – | – | – |
| O=C(Cc1ccccc1)OC[C@@H]1OC(=O)N[C@H]1CN1CCN(c2ccccc2)CC1 | inactive | Active | – | – | – | – |
| CC(=O)c1ccc(NC(=O)OC[C@H]2OC(=O)N[C@@H]2CN2CCN(c3ccccc3)CC2)cc1 | inactive | Active | – | – | – | – |
| CC(=O)c1ccc(NC(=O)OC[C@H]2OC(=O)N3CCc4c(-c5ccccc5)nnn4C[C@H]23)cc1 | inactive | Active | Active | inactive | -28% | Active |
